# In ChEMBL document CHEMBL4680373, “Evaluation of 5-(Trifluoromethyl)-1,2,4-oxadiazole-Based Class IIa HDAC Inhibitors for Huntington's Disease” (ACS Med Chem Lett, 2021):
# Legend:
# [1] = molecular target: T1, Histone deacetylase 4 (Homo sapiens, UniProt P56524); experiment: Inhibition of HDAC4 (unknown origin) using Boc Lys(TFA) as substrate by fluorogenic assay
# Method in brief: (§1)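 Biochemical HDAC isoform assay with the artificial fluorogenic substrate Boc-Lys-(TFA)-AMC, which is specific to class IIa enzymes and HDAC8. IC50 taken as the geometric mean of three experiments.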
# [2] = molecular target: T1, Histone deacetylase 4; experiment: Inhibition of Class 2A HDAC4 in human Jurkat E6.1 cells using Boc-Lys-(TFA)-AMC as substrate by fluorogenic assay; format: cell-based
# Method in brief: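 Whole-cell assay in Jurkat E6.1 cells with artificial fluorogenic substrates: Boc-Lys-(TFA)-AMC for class IIa/HDAC8 activity, which in this line is mostly HDAC4, and Boc-Lys-(Ac)-AMC for class I/IIb activity. IC50 given as the geometric mean of three experiments.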
# [3] = Toxicity in CBAxC57BL/6J mouse assessed as effect on irritability at 10 to 100 mg/kg, po bid for 14.5 days; format: organism-based; settings: in vivo, 348 h, dose 10-100 mg/kg, time 14.5 day
# Method in brief: (§2)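 R6/2 HD mice and wild-type littermates, male and female, were dosed orally b.i.d. at 10, 30 or 100 mg/kg or with vehicle for 14.5 days. Vehicle was 10% (w/v) hydroxypropyl-β-cyclodextrin in 50 mM citrate buffer. Body weight, body temperature, passive observations and active manipulation scores were recorded. Blood and brain were collected 2 h after the final dose.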
# [4] = molecular target: Cytochrome P450 2C19 (Homo sapiens, UniProt P33261); experiment: Inhibition of CYP2C19 in human liver microsomes using (S)-(+)-mephenytoin as substrate incubated for 30 mins by LC-MS/MS analysis; format: ADME
# Sequence of Cytochrome P450 2C19 (P33261 whole entry): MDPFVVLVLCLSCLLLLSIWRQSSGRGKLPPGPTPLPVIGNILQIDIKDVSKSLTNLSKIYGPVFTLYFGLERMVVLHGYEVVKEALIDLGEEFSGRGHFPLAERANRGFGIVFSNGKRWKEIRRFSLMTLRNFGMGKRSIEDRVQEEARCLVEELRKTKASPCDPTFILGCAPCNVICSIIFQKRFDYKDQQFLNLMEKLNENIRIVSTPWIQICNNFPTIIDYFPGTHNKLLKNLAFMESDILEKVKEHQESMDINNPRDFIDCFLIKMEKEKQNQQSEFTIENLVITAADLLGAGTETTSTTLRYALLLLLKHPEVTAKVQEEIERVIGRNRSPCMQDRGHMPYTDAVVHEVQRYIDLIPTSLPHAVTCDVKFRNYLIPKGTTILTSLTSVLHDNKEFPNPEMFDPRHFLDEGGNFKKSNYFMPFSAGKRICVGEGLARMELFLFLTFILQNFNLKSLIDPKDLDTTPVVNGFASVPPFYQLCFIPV
# [5] = Toxicity in CBAxC57BL/6J mouse assessed as effect on body temperature at 10 to 100 mg/kg, po bid for 14.5 days; format: organism-based; settings: in vivo, 348 h, dose 10-100 mg/kg, time 14.5 day; method in brief: as §2
# [6] = Toxicity in CBAxC57BL/6J mouse assessed as effect on seizure at 10 to 100 mg/kg, po bid for 14.5 days; format: organism-based; settings: in vivo, 348 h, dose 10-100 mg/kg, time 14.5 day; method in brief: as §2
# [7] = molecular target: Histone deacetylase 3/Nuclear receptor corepressor 1 (HDAC3/NCoR1) (Homo sapiens); experiment: Inhibition of HDAC3/NCOR1 (unknown origin) using Boc-Lys(Ac) as substrate by fluorogenic assay
# [8] = Toxicity in CBAxC57BL/6J mouse assessed as effect on struggle by tail at 10 to 100 mg/kg, po bid for 14.5 days; format: organism-based; settings: in vivo, 348 h, dose 10-100 mg/kg, time 14.5 day; method in brief: as §2
# [9] = molecular target: Histone deacetylase 9 (Homo sapiens, UniProt Q9UKV0); experiment: Inhibition of HDAC9 (unknown origin) using Boc Lys(TFA) as substrate by fluorogenic assay; method in brief: as §1
# Sequence of Histone deacetylase 9 (Q9UKV0 whole entry): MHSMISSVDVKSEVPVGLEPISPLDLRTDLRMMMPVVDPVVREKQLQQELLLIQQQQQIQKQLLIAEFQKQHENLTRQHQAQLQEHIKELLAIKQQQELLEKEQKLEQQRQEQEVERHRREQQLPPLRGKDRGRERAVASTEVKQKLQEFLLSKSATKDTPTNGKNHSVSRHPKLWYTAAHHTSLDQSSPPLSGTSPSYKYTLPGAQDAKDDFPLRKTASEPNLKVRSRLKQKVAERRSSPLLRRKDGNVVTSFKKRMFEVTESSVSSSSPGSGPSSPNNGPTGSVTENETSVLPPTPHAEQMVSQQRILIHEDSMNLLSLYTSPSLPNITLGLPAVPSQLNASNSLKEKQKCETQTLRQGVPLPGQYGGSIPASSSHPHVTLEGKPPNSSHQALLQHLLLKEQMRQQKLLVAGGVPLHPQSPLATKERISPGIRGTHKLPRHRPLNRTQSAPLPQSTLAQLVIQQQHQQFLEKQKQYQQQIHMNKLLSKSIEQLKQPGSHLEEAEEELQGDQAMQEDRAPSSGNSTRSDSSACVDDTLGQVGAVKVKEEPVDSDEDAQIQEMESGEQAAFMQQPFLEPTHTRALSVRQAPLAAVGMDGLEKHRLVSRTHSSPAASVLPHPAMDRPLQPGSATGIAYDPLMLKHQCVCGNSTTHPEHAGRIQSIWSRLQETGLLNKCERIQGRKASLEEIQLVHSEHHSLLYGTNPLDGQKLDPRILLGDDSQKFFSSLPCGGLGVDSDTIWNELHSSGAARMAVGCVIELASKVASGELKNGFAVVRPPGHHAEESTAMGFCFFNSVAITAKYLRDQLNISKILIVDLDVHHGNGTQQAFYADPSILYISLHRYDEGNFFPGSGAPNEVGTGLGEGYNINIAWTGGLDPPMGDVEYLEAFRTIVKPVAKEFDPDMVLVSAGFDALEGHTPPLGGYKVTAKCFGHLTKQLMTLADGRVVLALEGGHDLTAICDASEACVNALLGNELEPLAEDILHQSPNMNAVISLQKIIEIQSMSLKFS
# [10] = Toxicity in CBAxC57BL/6J mouse assessed as effect on provoked biting at 10 to 100 mg/kg, po bid for 14.5 days; format: organism-based; settings: in vivo, 348 h, dose 10-100 mg/kg, time 14.5 day; method in brief: as §2
# [11] = molecular target: Voltage-gated inwardly rectifying potassium channel KCNH2 (Homo sapiens, UniProt Q12809); experiment: Inhibition of human ERG
# Sequence of Voltage-gated inwardly rectifying potassium channel KCNH2 (Q12809 whole entry): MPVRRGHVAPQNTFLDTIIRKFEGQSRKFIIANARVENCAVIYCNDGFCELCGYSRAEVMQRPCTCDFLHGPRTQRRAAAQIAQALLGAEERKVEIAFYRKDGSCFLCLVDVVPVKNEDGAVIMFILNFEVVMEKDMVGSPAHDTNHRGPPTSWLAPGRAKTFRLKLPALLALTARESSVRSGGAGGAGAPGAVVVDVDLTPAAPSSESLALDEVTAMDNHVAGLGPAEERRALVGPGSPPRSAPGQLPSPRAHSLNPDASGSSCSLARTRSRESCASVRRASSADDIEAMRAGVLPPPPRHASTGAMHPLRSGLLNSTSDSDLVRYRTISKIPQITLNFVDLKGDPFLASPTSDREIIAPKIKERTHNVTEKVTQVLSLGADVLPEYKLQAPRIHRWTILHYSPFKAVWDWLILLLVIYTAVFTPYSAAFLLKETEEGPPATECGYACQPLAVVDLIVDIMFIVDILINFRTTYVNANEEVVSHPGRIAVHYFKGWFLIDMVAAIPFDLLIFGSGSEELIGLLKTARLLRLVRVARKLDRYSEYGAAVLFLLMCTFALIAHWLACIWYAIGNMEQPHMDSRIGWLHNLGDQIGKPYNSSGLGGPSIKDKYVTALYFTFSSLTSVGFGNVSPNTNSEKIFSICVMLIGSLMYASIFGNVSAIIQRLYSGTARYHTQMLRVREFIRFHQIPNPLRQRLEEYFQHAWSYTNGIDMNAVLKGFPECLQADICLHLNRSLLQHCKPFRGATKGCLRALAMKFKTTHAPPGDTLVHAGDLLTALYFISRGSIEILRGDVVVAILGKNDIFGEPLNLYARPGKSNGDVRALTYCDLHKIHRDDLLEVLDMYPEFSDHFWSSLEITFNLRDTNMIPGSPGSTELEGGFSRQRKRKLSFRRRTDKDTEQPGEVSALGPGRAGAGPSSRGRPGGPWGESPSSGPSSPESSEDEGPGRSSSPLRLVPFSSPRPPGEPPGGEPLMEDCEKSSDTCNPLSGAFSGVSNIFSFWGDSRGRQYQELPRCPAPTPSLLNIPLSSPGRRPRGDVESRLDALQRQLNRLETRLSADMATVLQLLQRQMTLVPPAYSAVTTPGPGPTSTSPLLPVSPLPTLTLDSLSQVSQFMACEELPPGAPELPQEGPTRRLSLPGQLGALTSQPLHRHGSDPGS
# Method in brief: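 hERG affinity was measured on the IonWorks automated electrophysiology platform and reported as Kd.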
# [12] = Metabolic stability of the compound in mouse blood; format: ADME, tissue-based
# T1 sequence (P56524 whole entry, canonical isoform): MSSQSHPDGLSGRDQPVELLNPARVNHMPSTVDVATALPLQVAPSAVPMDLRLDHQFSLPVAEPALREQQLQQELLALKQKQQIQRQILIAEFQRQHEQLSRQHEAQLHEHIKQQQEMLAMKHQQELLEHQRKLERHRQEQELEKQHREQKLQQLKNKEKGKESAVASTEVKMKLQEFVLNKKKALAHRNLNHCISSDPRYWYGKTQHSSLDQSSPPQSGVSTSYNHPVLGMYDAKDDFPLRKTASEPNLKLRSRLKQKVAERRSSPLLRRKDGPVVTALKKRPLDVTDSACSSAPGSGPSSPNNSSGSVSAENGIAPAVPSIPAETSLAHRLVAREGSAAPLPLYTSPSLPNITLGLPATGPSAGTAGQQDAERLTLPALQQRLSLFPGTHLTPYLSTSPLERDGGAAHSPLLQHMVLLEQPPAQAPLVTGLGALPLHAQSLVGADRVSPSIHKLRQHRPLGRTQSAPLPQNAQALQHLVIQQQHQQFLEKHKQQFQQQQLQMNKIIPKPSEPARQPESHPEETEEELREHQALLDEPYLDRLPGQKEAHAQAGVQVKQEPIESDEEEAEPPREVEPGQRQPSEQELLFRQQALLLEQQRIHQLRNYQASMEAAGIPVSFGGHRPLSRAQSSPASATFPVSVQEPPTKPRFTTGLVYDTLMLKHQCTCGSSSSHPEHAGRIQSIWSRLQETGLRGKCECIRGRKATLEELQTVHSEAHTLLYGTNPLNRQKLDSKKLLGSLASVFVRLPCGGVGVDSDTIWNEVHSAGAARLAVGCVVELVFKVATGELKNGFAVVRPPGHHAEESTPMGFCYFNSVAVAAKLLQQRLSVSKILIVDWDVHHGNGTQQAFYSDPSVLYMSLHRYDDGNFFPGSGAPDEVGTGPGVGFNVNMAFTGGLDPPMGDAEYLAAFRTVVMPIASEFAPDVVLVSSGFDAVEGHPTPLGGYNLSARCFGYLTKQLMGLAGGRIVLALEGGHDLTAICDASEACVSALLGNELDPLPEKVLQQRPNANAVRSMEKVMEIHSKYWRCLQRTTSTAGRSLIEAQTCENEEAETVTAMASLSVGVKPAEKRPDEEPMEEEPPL
smiles,measurement,setting,value
C[C@H](CN1CCC[C@@H]1C)NC(=O)c1ccc(-c2noc(C(F)(F)F)n2)cc1,IC50,[1],10 nM
same,IC50,[2],40 nM
same,Activity,[3],Non-Toxic
same,IC50,[4],> 50 µM
same,Activity,[5],Non-Toxic
same,Activity,[6],Non-Toxic
same,IC50,[7],10 µM
same,Activity,[8],Non-Toxic
same,IC50,[9],30 nM
same,Activity,[10],Non-Toxic
same,Kd,[11],3.9 µM
same,Stabilty,[12],Stable
